Data: PubChem BioAssay AID1885 (Broad Institute, 2009)
Among all 300,000 compounds or so, about 4,400 (1.5%) were called active. This is one part of a sample in which actives are shown more often than they occur. A number with no mark means an inactive call.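 The calls were made as follows: active = mean inhibition across valid replicates above about 55% (limit read from the data); inconclusive = mean below that limit but half or more replicates reach it; inactive = mean below it, under half of replicates reach it.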

Assay: inhibitors of intracellular T. cruzi growth, primary screen, luminescence, NIH3T3 host cells (AID 1885);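 also: signal also drops with host cell toxicity which is not excluded here; 0% = plate median of DMSO wells and 100% = zero luminescence signal; higher percent means less beta-gal luminescence so fewer parasites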
Conditions: T. cruzi beta-gal in NIH3T3, luminescence, 90 h; hits give high values; concentration not given here
Outline: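 Test system: β-gal T. cruzi (Tulahuen C4) inside NIH/3T3 cells / Quantity: 5,000 cells/well / Measured by: luminescence from GalScreen with 0.05% NP40, read after 60 min / Medium: DMEM plus 2% FBS / Measure: parasite load inhibition, % / Reagent: Tulahuen C4 trypomastigotes, 5000/well / Schedule: co-culture of at least 90 h after 3 h attachment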

| SMILES | inhibition |
| --- | --- |
| CN(CC(=O)Nc1ccc(S(=O)(=O)N2CCCC2)cc1)Cc1ccc(Cl)c(Cl)c1 | 55.8% (active) |
| CC(OC(=O)C1CC(=O)N(Cc2ccccc2)C1)C(=O)Nc1ccccc1[N+](=O)[O-] (centres undefined) | -2.86% |
| CC1(C)O[C@H]2CC(=O)OCC23[C@H]2CC[C@@]4(C)[C@H](c5ccoc5)OC(=O)[C@H]5O[C@]54[C@]2(C)C(=O)C[C@@H]13 (some centres undefined) | -3.05% |
| CCCCn1c(N)c(N(Cc2ccccc2OC)C(=O)COc2cc(C)ccc2Cl)c(=O)[nH]c1=O | 6.73% |
| O=C1CN(C(=O)c2cc(F)cc(F)c2)c2ccccc2N1 | -7.57% |
| O=C(NCC(c1ccco1)N1CCc2ccccc21)c1cccc(F)c1 (centres undefined) | -6.59% |
| COc1ccc(N2CCN(C(=O)COC(=O)c3cccc(S(=O)(=O)Nc4ccccc4OC)c3)CC2)cc1 | 8.41% |
| CC(C)(C)NCCCOc1ccc(Cl)cc1C(C)(C)C | 33.9% |
| Cc1ccc(NS(=O)(=O)c2ccc3c(c2)NC(=O)CO3)cc1 | 5.83% |
| CCc1ccc2nc(N(CCCN(C)C)C(=O)c3ccc4c(c3)OCCO4)sc2c1 | 55.2% (active) |
| c1ccc2c(c1)C(=NC1CCCCC1)NC2=NC1CCCCC1 | 55.5% (active) |
| O=C1CC(Sc2ncn[nH]2)C(=O)N1c1ccccc1 (centres undefined) | 23.3% |
| Brc1cnc2ccccc2c1N1CCCCC1 | 0.276% |
| Cc1cc(C)c2nc(-c3ccco3)cc(C(=O)O)c2c1 | -8.53% |
| c1ccc(-c2nnc(N3CCOCC3)c3ccccc23)cc1 | -1.66% |
| CC(C)CCN1CCN(Cc2cn[nH]c2C2CCCCC2)CC1CCO (centres undefined) | 24.3% |
| COc1ccc(C(=O)N(CCN2CCOCC2)CC(=O)NC2CCCC2)cc1OC | -3.29% |
| O=C(C1=C[C@H](c2coc3ccccc3c2=O)C[C@H](OCc2ccc(CO)cc2)O1)N1CCN(Cc2ccccc2)CC1 | 33.6% |
| CCN1CCN(CCNC(=O)c2ccc3c(c2)NC(=O)/C(=C\c2ccc(OC)c(OC)c2)S3)CC1 | 11.8% |
| COC(=O)c1[nH]c2cccc(C)c2c1NC(=O)CN1CCCc2ccccc21 | 4.45% |
| CN(C)CCN(C(=O)C1=COCCO1)c1nc2ccc(Cl)cc2s1 | 41.8% |
| O=C(NC1CCN(Cc2ccccc2)CC1)c1cc(Br)c(Br)[nH]1 | 70.3% (active) |
| O=C(CN1CCN(C/C=C/c2ccccc2)CC1)Nc1ccc(F)cc1F | 32.3% |
| CCOc1ccc(S(=O)(=O)Nc2ccc(C(=O)NCCCN3CCCC3=O)cc2)cc1 | 3.32% |
| CC(C)CC(O)C1CCN(C(=O)CCc2nnc(-c3ccc4c(c3)OCO4)o2)CC1 (centres undefined) | 3.35% |
| Cc1ccc(-c2c[n+](CC(=O)Nc3ccccc3)c3n2CCC3)cc1 | -0.923% |
| C/[N+]([O-])=C\c1ccc([N+](=O)[O-])o1 | 67% (active) |

| SMILES | inhibition |
| --- | --- |
| COc1ccccc1CCNC(=O)C1CCN(C(=O)/C=C/c2ccccc2)CC1 | -2.7% |
| Cn1c(CCc2ccccc2)nnc1SCC(N)=O | -8.67% |
| CN1C2CCC1CC(NC(=O)c1ccc([N+](=O)[O-])cc1)C2 (centres undefined) | 8.42% |
| CC1CN(S(=O)(=O)c2ccc(C(=O)NN3CCN(C)CC3)cc2)CC(C)O1 (centres undefined) | 6.61% |
| COc1ccc(CCNC(=O)c2cc3sccc3n2C)cc1OC | -11.3% |
| CC(C)(C)NC(=O)Cn1cnc([N+](=O)[O-])n1 | 50.4% |
| COc1ccc(NC(=S)NCCN2CCC(C)CC2)cc1 | -11.2% |
| CCCOc1ccc(C(=O)C(CCC(CNCC)C(=O)c2ccc(OCCC)cc2)CNCC)cc1 (centres undefined) | 56% (active) |
| Cc1ccc2nc(SCC(=O)N3CC(C)OC(C)C3)nc(=O)n2c1 (centres undefined) | -6.75% |
| COCCn1nnnc1C(c1cc2ccc(OC)cc2[nH]c1=O)N1CCc2ccccc2C1 (centres undefined) | -9.17% |
| N#CCN(C(=O)COC(=O)C1CC2CCCC(C1)C2=O)c1ccccc1 (centres undefined) | -10.6% |
| Cc1nc(/N=C(\N)NC(=O)NC2CCCCC2)nc2ccccc12 | 10.4% |
| CC(C)c1cc(C(N)=O)c(NC(=O)c2cccc(COc3ccc(Br)cc3)c2)s1 | 60.2% (active) |
| COc1cccc(COc2ccc(N(C)S(=O)(=O)c3ccccc3)cc2)c1 | 9.64% |
| O=C(NCCCNC(=O)NC1CCCCC1)NC1CCCCC1 | -9.22% |
| COC(=O)C1=C[C@@H](C(=O)OC)[C@@H]2C3=C(C(=O)[C@]2(C)NC(=O)c2ccccc2)[C@H](C)n2c(=O)n(C)c(=O)n2[C@@H]3C1 | 11.2% |
| CCC(CC)c1nnc(NC(=O)C2=COCCO2)s1 | -5.48% |
| COc1ccc(Oc2c(Cl)cnn(-c3ccccc3)c2=O)cc1 | -11.4% |
| CCc1ccc(C(=O)NNC(=O)C2CCN(c3ncnc4sc(C)c(C)c34)CC2)cc1 | 24% |
| CCCCN(CCCC)CCCNC(=O)CN1C(=O)COc2ccc(S(=O)(=O)N3CCC(C)CC3)cc21 | 10.4% |
| CCc1ccccc1NC(=O)c1ccc2snnc2c1 | -10.4% |
| CC(=O)c1sc(N/N=C\c2ccc(C)cc2)nc1C | -6.96% |
| COC(=O)c1[nH]c2ccccc2c1NC(=O)CN1CCCc2ccccc21 | 67.6% (active) |
| COc1cccc(N=c2oc3c(C)ncc(CO)c3cc2C(N)=O)c1 | 13.3% |
| O=S(=O)(Nc1cccc(-c2ccc(N3CCOCC3)nn2)c1)c1ccc(Cl)c(Cl)c1 | -4.53% |
| Cc1cccc(OCC(O)CN2CCN(CCN3C(=O)c4cccc5cccc(c45)C3=O)CC2)c1C (centres undefined) | 67.1% (active) |
| CC(=O)c1nc2ccccc2n1Cc1ccccc1 | 8% |
